What is called AUC is concentration integrated over time. The term Cmax denotes the peak of the concentration-time curve. What is called IC50 is the midpoint of a concentration-inhibition curve. The half-life is the time in which the quantity being followed falls by half. Read a high half-life as slow decline. Usually bioavailability stands for dose-corrected exposure relative to a reference, in per cent. A word on the inhibition in vivo: it is the relative decrease from the control value, in per cent.

Experimental findings from ChEMBL document CHEMBL1131571, “Potent, selective, and orally bioavailable tricyclic pyridyl acetamide N-oxide inhibitors of farnesyl protein transferase with enhanced in vivo antitumor activity” (J Med Chem, 1998) are described below.

Molecules are shown by their SMILES.

Data set [1] is described as follows: Area under the concentration time curve (AUC) taken for 0-24 hr was measured when administered through iv route in mice. The data set is classed as ADME, organism-based. Further details: time < 24 hr, route intravenous. The note with it: mouse, in vivo. Summed up:
(§1)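 Mice received a single 25 mg/kg dose, as HCl salt in 20% hydroxypropyl-β-cyclodextrin, either orally or iv by tail vein. Blood was taken by cardiac puncture after CO2 euthanasia at nine times from 2 min to 24 h, with two mice per time point. Serum was acetonitrile-precipitated and quantified by HPLC-APCI tandem MS. AUC was derived by the linear trapezoidal rule on mean concentrations. Bioavailability is the oral/iv AUC ratio, from different animals. Cmax is the highest mean oral concentration. Half-life was estimated graphically after iv dosing.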

Data set [2] can be described thus: maximum concentration was measured when administered through oral route in mice. The note with it: mouse, in vivo. Further details: route oral. The data set is classed as ADME, organism-based. In a few lines: as §1
Data set [3] is described as follows: Inhibition of Geranylgeranyl transferase. Further details: species or system Homo sapiens. Summed up:
(§2)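 Radiometric transfer assays measuring trichloroacetic acid-precipitable label. FPT: [3H]farnesyl from [3H]farnesyl pyrophosphate onto Ha-Ras-CVLS. GGPT-1: [3H]geranylgeranyl from [3H]geranylgeranyl diphosphate onto Ha-Ras-CVLL.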

Data set [4] has as its system COS-1. Briefly: Inhibitory activity was measured against COS cell. It is filed as functional, cell-based, Cercopithecidae. The note with it: Chlorocebus aethiops. In a few lines:
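Inhibition of intracellular H-Ras processing, measured in transfected Cos cells.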

A short description of data set [5]: Biological half life was measured when given iv route in mice. The data set is classed as ADME, organism-based. To be noted: mouse, in vivo. In a few lines:
as §1

The target in data set [6] is Protein farnesyltransferase (Homo sapiens, UniProt P49354+P49356). In words: Inhibition of Farnesyltransferase. It is filed as protein-complex assay. In a few lines:
as §2

Data set [7] in a line: Oral bioavailability in mouse. To be noted: in vivo. It is filed as ADME, organism-based. In a few lines: as §1
Data set [8] in a line: Area under the concentration time curve (AUC) taken for 0-24 hr was measured when administered through oral route in mice. It is filed as ADME, organism-based. Further details: time < 24 hr, route oral. To be noted: mouse, in vivo. Summed up:
as §1

For data set [9], the system named is DLD-1. Briefly: The inhibition of growth of solid tumor in DLD-1 model was measured at 10 mg/kg after po administration. 0.1<p<0.25. The data set is classed as functional. The note with it: Homo sapiens.
For data set [10], the system named is DLD-1. Briefly: The inhibition of growth of solid tumor in DLD-1 model was measured at 50 mg/kg after po administration. 0.01<p<0.025. It is filed as functional. To be noted: Homo sapiens.
The subject of data set [11] is DLD-1. In words: The inhibition of growth of solid tumor in DLD-1 model was measured at 50 mg/kg after po administration. p<0.01. The data set is classed as functional. To be noted: Homo sapiens.
The test system of data set [12] is DLD-1. Briefly: The inhibition of growth of solid tumor in DLD-1 model was measured at 10 mg/kg after po administration. 0.05<p<0.1. To be noted: Homo sapiens. It is filed as functional.
The subject of data set [13] is DLD-1. In words: The inhibition of growth of solid tumor in DLD-1 model was measured at 10 mg/kg after po administration. 0.01<p<0.025. It is filed as functional. The note with it: Homo sapiens.

For the molecule `O=C(Cc1cc[n+]([O-])cc1)N1CCC(C2c3ccc(Cl)cc3CCc3cc(Br)cnc32)CC1` (stereo unspecified), the AUC at 24 h in data set [1] was 10.6 µg·h/mL; in data set [8] it was 4.1 µg·h/mL. The molecule further returned a Cmax in data set [2] of 10 µg/mL. In addition, the IC50 is greater than 38 µM in data set [3], 0.4 µM in data set [4] and 0.04 µM in data set [6]. In data set [5], the half-life turned out to be 46 min. Besides, the bioavailability in data set [7] was found to be 38%. In [9], this molecule returned an inhibition in vivo at 10 mg/kg of 38%. The inhibition in vivo at 50 mg/kg in data set [10] is 60%.

Consider `O=C(Cc1cc[n+]([O-])cc1)N1CCC(C2c3ccc(Cl)cc3C=Cc3cc(Br)cnc32)CC1` (stereo unspecified), for which the results for the exposure (AUC) at 24 h in data set [1] and in data set [8] were 18.6 µg·h/mL and 19 µg·h/mL, respectively. Also, in data set [2], the peak level (Cmax) was 11 µg/mL. The IC50 is greater than 38 µM in data set [3], 0.7 µM in data set [4] and 0.03 µM in [6]. Besides, the half-life in data set [5] stood at 26.6 min. This molecule also showed a bioavailability in data set [7] of 100%. Also, the inhibition in vivo at 50 mg/kg in data set [11] was determined as 37%. Further, testing at 10 mg/kg in data set [12] gave an inhibition in vivo of 21%.

Regarding `O=C(Cc1cc[n+]([O-])cc1)N1CCC(C2c3ccc(Cl)cc3C=C(Br)c3cc(Br)cnc32)CC1` (stereo unspecified), the AUC at 24 h in [1] was 43.7 µg·h/mL; in data set [8], 84.9 µg·h/mL. In data set [2], this molecule showed a Cmax of 12 µg/mL. Also, the IC50 in data set [3] was greater than 33 µM; in data set [4] it was 0.6 µM; in data set [6], 0.04 µM. For the same molecule, the half-life in [5] was 82.2 min. The molecule further showed a bioavailability in [7] of 100%. In data set [11], this molecule returned an inhibition in vivo at 50 mg/kg of 70%. The same molecule returned an inhibition in vivo at 10 mg/kg in data set [13] of 52%.

Molecule `O=C(Cc1cc[n+]([O-])cc1)N1CCC(=C2c3ccc(Cl)cc3CCc3cc(Br)cnc32)CC1` came in with a Cmax in data set [2] of 10 µg/mL. The molecule further came in with an IC50 in [3] of 38 µM. This molecule returned a half-life in [5] of 48 min. The same molecule came in with a bioavailability in data set [7] of 75%. This molecule also yielded an inhibition in vivo at 50 mg/kg in [11] of 40%. Further, at 10 mg/kg the inhibition in vivo in data set [13] was 28%.
